Source: ChEMBL document CHEMBL4038303, “Simultaneous Drug Targeting of the Promoter MYC G-Quadruplex and BCL2 i-Motif in Diffuse Large B-Cell Lymphoma Delays Tumor Growth” (J Med Chem, 2017)
The source made the active and inactive calls. The calls are words filed in the database; no cut-off is given here.

Tests used:
[1] = species on record: Homo sapiens; test: Binding affinity to c-myc G-quadruplex DNA in human HT cells assessed as downregulation of MYC protein levels up to 3 uM after 24 hrs by Western blot analysis; format: cell-based
Summary of the method: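 Cell lines treated 24 h with compound up to 3 μM, with untreated and DMSO-treated controls. Lysates (20 μg total protein) probed by Western blot for BCL2 or MYC with antibodies at 1:1000; actin as loading control. Blots representative of triplicate experiments.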

[2] = system: U2932; test: Potentiation of CPA-induced antitumor activity against human U2932 cells xenografted in SCID mouse assessed as tumor growth inhibition at 7.5 mg/kg, ip for 5 days cotreated with 10 mg/kg NSC-59276 measured on day 12 post first treatment (reference value: 67%); format: functional
Summary of the method: (§1)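 U2932 DLBCL cells (10 × 10^6 in 100 μL sterile saline, viability >91%) injected subcutaneously into left flank of SCID mice (6−8 weeks, immunoglobulin ≤20 μg/mL). Mice pair-matched by tumor volume. Drugs given ip daily for 5 days, CPA 30 mg/kg; controls received all diluents. Tumor volume = a2 × b/2 (a smallest, b largest diameter); n = 5−8; Grubbs' test for outliers.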

[3] = system: U2932; test: Potentiation of CPA-induced antitumor activity against human U2932 cells xenografted in SCID mouse assessed as reduction in tumor burden at 5 mg/kg, ip administered for 5 consecutive days measured up to 10 days post first treatement; format: functional, organism-based
Summary of the method: (§2)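 SCID mice bearing subcutaneous left-flank U2932 xenografts (10 × 10^6 cells in saline), pair-matched by tumor volume. Test agent given ip daily for 5 days with 50 mg/kg CPA; diluent-treated and CPA-alone controls. Tumor volume estimated as a2 × b/2 from smallest and largest diameters. Grubbs' test for outliers; two-tailed Student's t test.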

[4] = system: Mus musculus; test: Reduction in Myc mRNA level in tumor of SCID mouse xenografted with human U2932 cells at 5 to 7.5 mg/kg, ip administered for 5 consecutive days cotreated with CPA and NSC-59276 by qPCR method; format: functional, organism-based
Summary of the method: (§3)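 Tumors from U2932 xenograft SCID mice given ip treatment daily for 5 days were harvested. Total RNA was taken from the same tumor preparations used for protein lysates, and MYC or BCL2 mRNA was quantified by TaqMan qPCR normalized to TBP. Comparisons were made with diluent-treated mice or CPA-only mice.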

[5] = system: Mus musculus; test: Reduction in Myc mRNA level in SCID mouse xenografted with human U2932 cells at 10 mg/kg, ip administered for 5 consecutive days cotreated with CPA and NSC-59276 by qPCR method; format: functional, organism-based; summary of the method: as §3
[6] = species on record: Homo sapiens; test: Binding affinity to BLC2 i-motif promoter DNA in BCL2 and MYC translocation-positive human VAL cells assessed as downregulation of BLC2 mRNA levels up to 3 uM after 24 hrs by qPCR method
Summary of the method: (§4)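 DLBCL lines grown in RPMI with 10% FBS (SUDHL4 15% FBS) and penicillin/streptomycin. Cells exposed for 24 h to rising concentrations up to 3 μM; DMSO as vehicle control. Total RNA isolated, target mRNA measured by TaqMan real-time qPCR, normalized to TBP and expressed relative to untreated cells; triplicate experiments, two-tailed t test.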

[7] = system: U2932; test: Antitumor activity against human U2932 cells xenografted in SCID mouse assessed as reduction in tumor burden at 5 to 7.5 mg/kg, ip for 5 days cotreated with 10 mg/kg NSC-59276 measured on day 9 to 15 post first treatment; format: functional, organism-based; summary of the method: as §1
[8] = system: Mus musculus; test: Reduction in Bcl2 mRNA level in tumor of SCID mouse xenografted with human U2932 cells at 5 to 7.5 mg/kg, ip administered for 5 consecutive days cotreated with CPA and NSC-59276 by qPCR method; format: functional, organism-based; summary of the method: as §3
[9] = system: Mus musculus; test: Toxicity in scid mouse xenografted with human U2932 cells assessed as survival at 5 mg/kg, ip administered for 5 consecutive days cotreated with NSC-59276 and CPA; format: organism-based; conditions: in vivo
Summary of the method: (§5)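 SCID mice (6−8 weeks, female or male, serum immunoglobulin ≤20 μg/mL by ELISA) implanted subcutaneously in left flank with 10 × 10^6 U2932 cells in 100 μL saline; pair-matched by tumor volume; dosed ip daily for 5 days; controls received all compound diluents; tumor volume a2 × b/2; outliers by Grubbs' test; two-tailed t test with Šidák–Bonferroni correction.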

[10] = system: Mus musculus; test: Reduction in Bcl2 mRNA level in SCID mouse xenografted with human U2932 cells at 10 mg/kg, ip administered for 5 consecutive days cotreated with CPA and NSC-59276 by qPCR method; format: functional, organism-based; summary of the method: as §3
[11] = system: Mus musculus; test: Toxicity in scid mouse xenografted with human U2932 cells assessed as change in body weight at 5 mg/kg, ip administered for 5 consecutive days cotreated with NSC-59276 and CPA; format: organism-based; conditions: in vivo; summary of the method: as §5
[12] = species on record: Homo sapiens; test: Binding affinity to BLC2 G-quadruplex DNA in BCL2 translocation-positive human SUDHL4 cells assessed as downregulation of BLC2 mRNA levels at 3 uM after 24 hrs by qPCR method; summary of the method: as §4
[13] = system: U2932; test: Potentiation of CPA-induced antitumor activity against human U2932 cells xenografted in SCID mouse assessed as tumor growth inhibition at 7.5 mg/kg, ip for 5 days cotreated with 10 mg/kg NSC-59276 measured on day 15 post first treatment (reference value: 44%); format: functional; summary of the method: as §1
[14] = species on record: Homo sapiens; test: Stabilization of c-myc G-quadruplex DNA in BCL2 and MYC translocation-positive human VAL cells assessed as potentiation of CPA-induced apoptosis by measuring increase in caspase-3 activity at 3 uM after 24 hrs in presence of NSC-59276 by AFC based fluorescence assay (reference value: 30%)
[15] = species on record: Homo sapiens; test: Binding affinity to c-myc G-quadruplex DNA in BCL2 translocation-positive human SUDHL4 cells assessed as downregulation of MYC mRNA levels up to 3 uM after 24 hrs by qPCR method relative to control; summary of the method: as §4
[16] = system: U2932; test: Potentiation of CPA-induced antitumor activity against human U2932 cells xenografted in SCID mouse assessed as reduction in tumor burden at 2.5 mg/kg, ip administered for 5 consecutive days measured up to 10 days post first treatement; format: functional, organism-based; summary of the method: as §2
[17] = species on record: Homo sapiens; test: Binding affinity to c-myc G-quadruplex DNA in MYC translocation-positive and BCL2 amplification-positive human U2932 cells assessed as downregulation of MYC mRNA levels up to 3 uM after 24 hrs by qPCR method relative to control; summary of the method: as §4
[18] = species on record: Homo sapiens; test: Binding affinity to c-myc G-quadruplex DNA in BCL2 translocation-positive human SUDHL4 cells assessed as downregulation of MYC mRNA levels at 0.25 to 3 uM after 6 hrs by qPCR method

`Cc1c2ccncc2c(C)c2c1[nH]c1ccc(OCCN(C)C)cc12.Cl.Cl` was tested, and the Activity [1] was “Active”, the TGI [2] was 46% and the Activity [3] was “Active”. For the same compound, the Activity [4] was “Active”, the Activity [5] was “Active” and the Activity [6] was “inactive”. For the same compound, the Activity [7] was “inactive”, the Activity [8] was “Active” and the Activity [9] was “Non-Toxic”. The Activity [10] was “Active”, the Activity [11] was “Non-Toxic” and the Activity [12] was “Active”. The TGI [13] was 37%, the Activity [14] was 100% and the Activity [15] was < 90%. For the same compound, the Activity [16] was “Active”, the Activity [17] was < 90% and the Activity [18] was “Active”.
